Measured values reported in PubChem BioAssay AID822 (SRMLSC, 2007).
Active and inactive are the calls of the source.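 Rule for the calls: active = half-maximal effective dose for blocking growth of human endothelial cells at most 100 µM; inactive = the rest.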

Tested on: not listed separately
Assay: growth suppression of umbilical vein endothelial cells – cell-based, HUVEC, ATP luminescence, dose response (AID 822);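 note: cells exposed to compound for 72 h before the ATP read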;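 for viability: 100% = median luminescence of untreated cell-only control wells on each plate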
Details: HUVEC proliferation, viability ATP luminescence; at 10 µM (top of the series)
Procedure, shortened: (§1)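 Assay system: HUVEC primary endothelial cells, low passage (≤12); amount: 1250 HUVEC cells seeded per well; buffer or medium: EBM plus 2% FBS; read-out: percent viability relative to median untreated cell signal, EC50 via four-parameter fit; signal: luminescent ATP measurement with CellTiter-Glo reagent; schedule: 72 h exposure, 37 °C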

| Compound | viability |
| --- | --- |
| COc1cccc(C(=O)Oc2c(CN3CCOCC3)cc(Cl)c3cccnc23)c1 | 84% (inactive) |

Same assay, conditions: HUVEC proliferation, viability ATP luminescence; at 20 µM (top of the series)

| Compound | viability |
| --- | --- |
| COc1ccc(NC(=O)CSc2nnc(CNC(=O)COc3ccc(Cl)cc3)o2)c(OC)c1 | 95.2% (inactive) |
| O=C(COc1nc2ccccc2nc1N1CCOCC1)N1CCc2ccccc21 | 86.1% (inactive) |
| OC1(Cc2ccn[nH]2)CCCCC1 | 93.6% (inactive) |
| CCOc1ccc(NC(=S)Nc2ccc(C)c([N+](=O)[O-])c2)cc1 | 88.7% (inactive) |
| N#CCC(=O)Nc1ncn(Cc2ccccc2Cl)n1 | 95.8% (inactive) |
| COc1ccc(N2C(=O)CC(Sc3nnc(-c4ccccc4)o3)C2=O)cc1 (stereo unspecified) | 95% (inactive) |
| COc1ccc2cc3cc(C(=O)NCCc4ccc(OC)c(OC)c4)oc3nc2c1 | 93.3% (inactive) |
| Cc1ccc(C(C#N)c2ccc(C(=O)c3ccc(F)cc3)cc2)cc1 (stereo unspecified) | 84% (inactive) |
| COc1ccc(Cl)cc1C(=O)n1nc(C)cc1C | 96.7% (inactive) |
| CN(C)C(=O)CSc1cccc2cccnc12 | 84.4% (inactive) |
| C=CCn1c(SCC(=O)NC(=O)NCc2ccco2)nc2sc(CC)cc2c1=O | 86.9% (inactive) |
| Clc1ccc(-c2nc(NCCN3CCOCC3)c3ccccc3n2)cc1 | 86% (inactive) |
| NC(=O)Cc1c[nH]c2cccc(O)c12 | 103% (inactive) |
| CCOC(=O)c1ccc2c(c1)NC(=O)C(N1CCN(c3ccc(OC)cc3)CC1)S2 (stereo unspecified) | 98% (inactive) |
| CC1(C)CC(=O)c2cc(C(=O)NCc3ccco3)c(=O)n(-c3ccc(Cl)cc3)c2C1 | 97.2% (inactive) |
| CCn1c(SCC(=O)Nc2cc(C)on2)nc2sc3c(c2c1=O)CCCC3 | 86.3% (inactive) |
| Cc1cc(C(=O)Nc2nc3ccc(S(C)(=O)=O)cc3s2)c(C)o1 | 82.9% (inactive) |
| CC1(C)CC(NC(=O)c2coc(=O)c(Br)c2)CC(C)(C)N1 | 81% (inactive) |
| O=C(CN1CCN(S(=O)(=O)c2ccc(F)cc2)CC1)Nc1ccc2c(c1)OCO2 | 116% (inactive) |

| Compound | viability |
| --- | --- |
| Cn1nnc(NC(=O)CSc2ccc(Cl)cc2)n1 | 103% (inactive) |
| O=C(Cc1sc(-c2ccccc2Cl)nc1-c1ccccc1)Nc1ccc(F)cc1 | 83.5% (inactive) |
| C/C(=N\O)C(=O)C(CN1CCCCC1)CN1CCCCC1 | 81% (inactive) |
| COCCn1c(C)cc(C(=O)CSc2nc3ccccc3o2)c1C | 96.1% (inactive) |
| COc1ccc2[nH]cc(C(=O)CN3CCN(C4CCCCC4)CC3)c2c1 | 85.4% (inactive) |
| COc1ccc(OC)c2sc(N3CCCCC3)nc12 | 88.4% (inactive) |
| COc1cc2c(C(=O)NCc3ccc4c(c3)OCO4)cn(CC(C)C)c(=O)c2cc1OC | 82.3% (inactive) |
| CC1CCCC(NC(=O)C2CCN(S(=O)(=O)N3CCC4(CC3)OCCO4)CC2)C1C (stereo unspecified) | 93.2% (inactive) |
| COc1ccc(CCC(=O)N2CCN(C3CCCCC3)CC2)cc1 | 99.8% (inactive) |
| O=C(CCSc1ccc(Cl)cc1)N1CCN(c2ncccn2)CC1 | 94.5% (inactive) |
| CN(CCO)c1cc(Sc2nc3ccccc3s2)c2nonc2c1[N+](=O)[O-] | 85.4% (inactive) |
| CCOc1ccc(-c2nn3c(-c4ccccc4)nnc3s2)cc1 | 83.3% (inactive) |
| CC(C)(C)n1cnc2cc(NS(=O)(=O)c3ccccc3)ccc21 | 105% (inactive) |
| Cc1sc2nc(SCC(=O)NCc3ccco3)n(CCc3ccccc3)c(=O)c2c1C | 91.5% (inactive) |
| Cc1ccc(Cn2c(SCC(=O)Nc3cc(C)on3)nc3ccccc3c2=O)cc1 | 81.2% (inactive) |
| CCC(=O)N1c2ccc(S(=O)(=O)CCC(=O)N3CCn4c3nc3ccccc34)cc2CC1C (stereo unspecified) | 84.1% (inactive) |
| C=CCn1c(O)c(C2=c3ccccc3=NC2=O)s/c1=N/c1nccs1 | 85.2% (inactive) |
| Cn1c(=O)c2c(ncn2CC(=O)Nc2nc(-c3ccccc3Cl)cs2)n(C)c1=O | 89.5% (inactive) |
| CCOc1ccc(NS(=O)(=O)c2ccc(OCC(=O)NCCCOC)cc2)cc1 | 94.4% (inactive) |

Tested on: HUVEC proliferation, viability ATP luminescence
Assay: as above
Details: not given
Procedure, shortened: as §1

| Compound | EC50 |
| --- | --- |
| CCCCc1ccc(Nc2nc(CCC)cc(=O)[nH]2)cc1 | 9.15 µM |
| Cc1cc(C)n(-c2nc(NCCCO)c3c4c(sc3n2)CCCC4)n1 | 2.41 µM |
| CCOC(=O)/C=C/S(=O)(=O)c1ccc(NC(C)=O)cc1 | 15.8 µM |
| OCc1ccc(O)c2ncccc12 | 20.5 µM |
| Cc1ccc(Cn2nc(C)c(NC(=O)c3cc(-c4ccc5c(c4)OCO5)on3)c2C)cc1 | 10.2 µM |
| Clc1ccc(COC(Cn2ccnc2)c2ccc(Cl)cc2Cl)cc1 (stereo unspecified) | 6.31 µM |
| COc1ccccc1C1CC(c2c(-c3ccccc3)c3cc(Cl)ccc3[nH]c2=O)=NN1S(C)(=O)=O (stereo unspecified) | 8.65 µM |
| O=Cc1ccc(Sc2nnc(-c3ccccc3)o2)c([N+](=O)[O-])c1 | 11.4 µM |
| CC(=O)Nc1ccc(S(=O)(=O)NC2=C(N3CCN(c4ccc(F)cc4)CC3)C(=O)c3ccccc3C2=O)cc1 | 2.38 µM |
| CCOC(=O)N1CCc2c(sc(NC(=O)c3ccc(S(=O)(=O)N4CCCC4)cc3)c2C#N)C1 | 17.5 µM |
| CCCCCCn1c(C)nc2c(c1=O)c1nc3ccccc3nc1n2/N=C/c1ccco1 | 14.5 µM |
| CCC(=O)OCCNc1cc(Sc2nc3ccccc3s2)c2nonc2c1[N+](=O)[O-] | 14.5 µM |
| CCN(CC)CCn1c(=N)n(CCOc2ccccc2)c2ccccc21 | 14.2 µM |
| Cc1ccc(C2(C(F)(F)F)N=C3Sc4cc(C)cc(C)c4N3C(=O)N2)cc1 (stereo unspecified) | 11 µM |
| COC(=O)c1ccc2c(=O)n(Cc3ccco3)c(SCC(=O)Nc3ccc(C)c(Cl)c3)nc2c1 | 9.21 µM |
| COc1ccc(Cl)c(N2CCN(CCCNC(=O)Nc3ccc(C)cc3)CC2)c1 | 12.3 µM |
| FC(F)C(F)(F)C(F)(F)C(F)(F)c1cc(-c2ccccc2)n[nH]1 | 8.28 µM |
| Cc1cccc(-c2nnc(NC(=O)c3ccc(Cl)cc3)o2)c1 | 2.78 µM |
| COC(=O)c1ccc2c(=O)n(Cc3ccco3)c(SCC(=O)Nc3ccccc3Cl)nc2c1 | 4.94 µM |
| COC(=O)C1=C(O)/C(=C\c2ccc(CNC(=O)C(=O)Nc3ccc(C)cc3)o2)N=C1C | 19.4 µM |
| Cc1cccc(N2CCN(C(=O)Cn3sc4nc(C)cc(C)c4c3=O)CC2C)c1 (stereo unspecified) | 12.4 µM |

| Compound | EC50 |
| --- | --- |
| CC1=CC(C)(C)Nc2ccc(OC(=O)c3cccnc3)cc21 | 12.3 µM |
| CCCOc1ccc(-c2nc(C#N)c(NCCCn3ccnc3)o2)cc1 | 11.3 µM |
| CCCn1c(Nc2nc3ccccc3n2C)nc2ccccc21 | 3.01 µM |
| O=C(Nc1cccc(-c2nnc(-c3ccccc3)o2)c1)c1ccc(Br)o1 | 9.92 µM |
| O=C(Nc1ccc(Cl)c(Cl)c1)C1=Cc2ccccc2OC1 | 7.93 µM |
| COC(=O)NC(=C(Cl)Cl)S(=O)(=O)c1ccccc1 | 8.53 µM |
| CCCc1[nH]nc2c1C(c1ccc(Br)s1)C(C#N)=C(N)O2 (stereo unspecified) | 8.67 µM |
| CCCc1cc(C(=O)Cc2ccc(F)cc2)c(O)cc1O | 10 µM |
| N#Cc1nc(-c2ccc(OCc3ccccc3Cl)cc2)oc1NCCCn1ccnc1 | 2.55 µM |
| O=C1NCCCC2c3cc(O)c4ccccc4c3OC12N1CCCCC1 (stereo unspecified) | 3.25 µM |
| COC(=O)CS(=O)(=O)c1nnc([C@H](Cc2ccccc2)NC(=O)OC(C)(C)C)o1 | 8.85 µM |
| CCc1cc(-c2[nH]ncc2-c2ccc3c(c2)OCO3)c(O)cc1O | 7.97 µM |
| O=[N+]([O-])c1ccc(/C=N/Nc2nc(N3CCCC3)nc(N3CCCC3)n2)o1 | 16.2 µM |
| O=C(CCC1CCCC1)c1c(O)c2ccccc2oc1=O | 4.67 µM |
| COC(=O)/C(=C\Nc1ccc(Cl)cc1Cl)NC(=O)c1ccc(Cl)cc1Cl | 7.64 µM |
| Cc1cc(C)c2c(c1)SC1=NC(c3ccccc3)(C(F)(F)F)NC(=O)N12 (stereo unspecified) | 8.47 µM |
| Cc1ccccc1-n1ncc2c([N+](=O)[O-])cc([N+](=O)[O-])cc21 | 9.29 µM |
| CCc1ccc(-c2nc(CN3CCC(C(=O)N4CCN(c5ccccn5)CC4)CC3)c(C)o2)cc1 | 14.2 µM |
| COc1ccc(C(=O)C(CN2CCOCC2)c2ccccc2)cc1 (stereo unspecified) | 11.7 µM |
| COc1ccc(O)c(-c2cc(-c3cccc(Br)c3)n[nH]2)c1 | 10.8 µM |
| Cc1ccsc1/C=C/C1=Cc2c(sc(NC(=O)CSc3n[nH]c(N)n3)c2C#N)C(C)(C)C1 | 17.7 µM |

| Compound | EC50 |
| --- | --- |
| Cn1c(=O)c2c(nc(Oc3ccc4c(c3)OCO4)n2Cc2ccc(Cl)cc2)n(C)c1=O | 5.33 µM |
| CC(C)(C)OC(=O)N[C@@H](Cc1ccccc1)c1nnc(S(=O)(=O)Cc2cccc(F)c2)o1 | 14.3 µM |
| CCOc1ccc(Nc2oc(-c3ccc(Cl)cc3)nc2C#N)cc1 | > 10 µM (inactive) |
| Cc1cc(C)cc(OC(=O)CS(=O)c2ccc(C(F)(F)F)cc2[N+](=O)[O-])c1 (stereo unspecified) | 18.7 µM |
| COc1ccc(Cc2nc(C(=O)Nc3ccc(Cl)cc3)cs2)cc1 | 19.9 µM |
| CC(C)CC[n+]1ccn(C2=C([O-])c3ccccc3C(=O)/C2=N\S(=O)(=O)c2ccccc2)c1 | 5.38 µM |
| Cc1cccc(NC(=O)Nc2cccc(Oc3c(F)c(F)c(F)c(F)c3F)c2)c1 | 15.3 µM |
| CC(C)c1nnc(NC(=O)CCS(=O)(=O)c2nc(-c3cccs3)cc(C(F)(F)F)n2)s1 | 9.9 µM |
| Cc1cc(NC(=O)CSc2nc3c(sc4ccccc43)c(=O)n2CCCN2CCOCC2)n[nH]1 | 18.2 µM |
| CCOC(=O)c1cc2c(N)c(C(=O)c3cc(C#N)c(SC)nc3C)sc2nc1C | 5.27 µM |
| O=C(Nc1ccc(Cl)cc1)N1CCCN(Cc2ccc(F)cc2)C1 | 12.6 µM |
| Cc1ccc(NC(=O)c2cc(NC(=O)c3ccco3)ccc2N2CCCCC2)cc1 | 17.9 µM |
| Oc1c(C(Nc2ccccn2)c2ccccn2)ccc2cccnc12 (stereo unspecified) | 17.8 µM |
| CCOC(=O)c1sc(NC(=O)CSc2nnnn2-c2ccc(C)cc2C)nc1C | 13.7 µM |
| Nc1c(S(=O)(=O)c2ccccc2)c2nc3ccccc3nc2n1/N=C/c1cccc(O)c1 | 6.06 µM |
| CCCCN(C)S(=O)(=O)c1ccc(C(=O)Nc2nnc(-c3cccs3)o2)cc1 | 1.69 µM |
| CCCCS(=O)(=O)/C=C\C=C/S(=O)(=O)CCCC | 5.04 µM |
| CCOC(=O)c1ccccc1Nc1cn(C(C)=O)c2ccccc12 | 11.7 µM |
| COCc1cc(CN2CCCC2)c(O)c2ncccc12 | > 10 µM (inactive) |
| O=c1/c(=C/c2ccco2)sc2n1CN(c1cccc(Br)c1)CN=2 | 15.7 µM |
